Assay results taken from ChEMBL document CHEMBL5705900, “PF-06463922 is a potent and selective next-generation ROS1/ALK inhibitor capable of blocking crizotinib-resistant ROS1 mutations” (Proc Natl Acad Sci U S A, 2015).
Active and inactive are the calls of the source. The rule behind the calls is not given here.

Columns and labels:
[1] = test system: Proto-oncogene tyrosine-protein kinase ROS (Homo sapiens), P08922 [L2026M]; assay: Inhibition of recombinant human ROS1 L2026M mutant in presence of ATP by microfluidic mobility shift assay; conditions: dose 0.001-1000 nM
[2] = biological target: T1, Proto-oncogene tyrosine-protein kinase ROS (Homo sapiens, UniProt P08922); assay: Inhibition of recombinant human ROS1 in presence of ATP by microfluidic mobility shift assay; conditions: dose 0.001-1000 nM
[3] = test system: Proto-oncogene tyrosine-protein kinase ROS (Homo sapiens), P08922 [G2032R]; assay: Inhibition of recombinant human ROS1 G2032R mutant in presence of ATP by microfluidic mobility shift assay; conditions: dose 0.001-1000 nM
[4] = biological target: T2, H-2 class II histocompatibility antigen gamma chain/Proto-oncogene tyrosine-protein kinase ROS (Mus musculus, UniProt Q78DX7); assay: Inhibition of CD74-ROS1 expressed in mouse BaF3 cells assessed as inhibition of phosphorylated ROS1 incubated for 1 hr by ELISA analysis; format: cell-based
Method in brief: (§1)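 Cells seeded in growth medium with 0.5% serum and incubated overnight; compounds diluted in serum-free medium, added for 1 h, then medium aspirated. Lysates assayed for phospho-ROS1 (Tyr2274) by sandwich ELISA. IC50 from four-parameter concentration-response curve fit. Engineered lines made by retroviral transduction (pMSCV) with puromycin or hygromycin selection for 5 d.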

[5] = Inhibition of CD74-ROS1 G2032R mutant expressed in mouse BaF3 cells assessed as inhibition of phosphorylated ROS1 incubated for 1 hr by ELISA analysis; format: cell-based; conditions: BaF3, 1 h
Method in brief: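 BaF3 cells retrovirally engineered to express CD74-ROS1 G2032R, seeded in growth medium with 0.5% serum overnight. Compounds diluted in serum-free medium, added for 1 h, then aspirated. Lysates assayed for phospho-ROS1 (Tyr2274) by sandwich ELISA; IC50 from four-parameter concentration-response curve fit.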

[6] = biological target: T2, H-2 class II histocompatibility antigen gamma chain/Proto-oncogene tyrosine-protein kinase ROS; assay: Inhibition of CD74-ROS1 expressed in mouse NIH3T3 cells assessed as inhibition of phosphorylated ROS1 incubated for 1 hr by ELISA analysis; format: cell-based; method in brief: as §1
[7] = biological target: T3, Golgi-associated PDZ and coiled-coil motif-containing protein/Proto-oncogene tyrosine-protein kinase ROS (Mus musculus, UniProt Q78DX7); assay: Inhibition of FIG-ROS1 short isoform fusion protein expressed in mouse NIH3T3 cells assessed as inhibition of phosphorylated ROS1 incubated for 1 hr by ELISA analysis; format: cell-based; method in brief: as §1
[8] = biological target: T3, Golgi-associated PDZ and coiled-coil motif-containing protein/Proto-oncogene tyrosine-protein kinase ROS; assay: Inhibition of FIG-ROS1 long isoform fusion protein expressed in mouse NIH3T3 cells assessed as inhibition of phosphorylated ROS1 incubated for 1 hr by ELISA analysis; format: cell-based; method in brief: as §1
HCC78 [9] = assay: Antiproliferative activity against human HCC78 cells harboring SLC34A2-ROS1 fusion protein assessed as reduction in cell viability incubated for 72 hrs by CellTiter-Glo assay; format: functional, cell-based; conditions: HCC78, 72 h
Method in brief: (§2)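 HCC78 NSCLC cells seeded in growth medium with 10% FBS, cultured overnight at 37 °C, then exposed to serial compound dilutions for 72 h at 37 °C. Relative cell number read by CellTiter-Glo luminescence; IC50 from four-parameter concentration-response curve fit.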

BaF3 [10] = assay: Antiproliferative activity against mouse BaF3 cells harboring CD74-ROS1 G2032R mutant assessed as reduction in cell viability incubated for 72 hrs by CellTiter-Glo assay; format: functional, cell-based; conditions: BaF3, 72 h
Method in brief: (§3)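 BaF3 cells engineered by pMSCV retroviral transduction (puromycin or hygromycin selection, 5 d, pooled populations) with CD74-ROS1 fusion variants. Seeded in growth medium with 10% FBS overnight at 37 °C, then serial compound dilutions for 72 h at 37 °C. CellTiter-Glo for relative cell number; IC50 by four-parameter curve fit.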

BaF3 [11] = assay: Antiproliferative activity against mouse BaF3 cells harboring CD74-ROS1 L2026M mutant assessed as reduction in cell viability incubated for 72 hrs by CellTiter-Glo assay; format: functional, cell-based; conditions: BaF3, 72 h; method in brief: as §3
HCC78 [12] = assay: Antiproliferative activity against human HCC78 cells assessed as reduction in cell viability incubated for 72 hrs by CellTiter-Glo assay; format: functional, cell-based; conditions: HCC78, 72 h; method in brief: as §2
BaF3 [13] = assay: cells; conditions: Mus musculus, BaF3, 72 h
[14] = Inhibition of CD74-ROS1 L2026M mutant expressed in mouse BaF3 cells assessed as inhibition of phosphorylated ROS1 incubated for 1 hr by ELISA analysis; format: cell-based; conditions: BaF3, 1 h
[15] = biological target: T1, Proto-oncogene tyrosine-protein kinase ROS; assay: Binding affinity to recombinant human ROS1 assessed as inhibition constant in presence of ATP by microfluidic mobility shift assay
SLC34A2-ROS1 = SLC34A2-ROS1 (Homo sapiens, UniProt P08922); assay: Inhibition of SLC34A2-ROS1 fusion protein expressed in human HCC78 cells assessed as inhibition of phosphorylated ROS1 incubated for 1 hr by ELISA analysis; format: cell-based
[16] = biological target: Proto-oncogene tyrosine-protein kinase ROS (Homo sapiens, UniProt P08922, L2026M); assay: Binding affinity to recombinant human ROS1 L2026M mutant assessed as inhibition constant in presence of ATP by microfluidic mobility shift assay
[17] = test system: Proto-oncogene tyrosine-protein kinase ROS (Homo sapiens), P08922 [G2032R]; assay: Binding affinity to recombinant human ROS1 G2032R mutant assessed as inhibition constant in presence of ATP by microfluidic mobility shift assay

Proto-oncogene tyrosine-protein kinase ROS (Homo sapiens), P08922 [L2026M], sequence (P08922 whole entry L2026M): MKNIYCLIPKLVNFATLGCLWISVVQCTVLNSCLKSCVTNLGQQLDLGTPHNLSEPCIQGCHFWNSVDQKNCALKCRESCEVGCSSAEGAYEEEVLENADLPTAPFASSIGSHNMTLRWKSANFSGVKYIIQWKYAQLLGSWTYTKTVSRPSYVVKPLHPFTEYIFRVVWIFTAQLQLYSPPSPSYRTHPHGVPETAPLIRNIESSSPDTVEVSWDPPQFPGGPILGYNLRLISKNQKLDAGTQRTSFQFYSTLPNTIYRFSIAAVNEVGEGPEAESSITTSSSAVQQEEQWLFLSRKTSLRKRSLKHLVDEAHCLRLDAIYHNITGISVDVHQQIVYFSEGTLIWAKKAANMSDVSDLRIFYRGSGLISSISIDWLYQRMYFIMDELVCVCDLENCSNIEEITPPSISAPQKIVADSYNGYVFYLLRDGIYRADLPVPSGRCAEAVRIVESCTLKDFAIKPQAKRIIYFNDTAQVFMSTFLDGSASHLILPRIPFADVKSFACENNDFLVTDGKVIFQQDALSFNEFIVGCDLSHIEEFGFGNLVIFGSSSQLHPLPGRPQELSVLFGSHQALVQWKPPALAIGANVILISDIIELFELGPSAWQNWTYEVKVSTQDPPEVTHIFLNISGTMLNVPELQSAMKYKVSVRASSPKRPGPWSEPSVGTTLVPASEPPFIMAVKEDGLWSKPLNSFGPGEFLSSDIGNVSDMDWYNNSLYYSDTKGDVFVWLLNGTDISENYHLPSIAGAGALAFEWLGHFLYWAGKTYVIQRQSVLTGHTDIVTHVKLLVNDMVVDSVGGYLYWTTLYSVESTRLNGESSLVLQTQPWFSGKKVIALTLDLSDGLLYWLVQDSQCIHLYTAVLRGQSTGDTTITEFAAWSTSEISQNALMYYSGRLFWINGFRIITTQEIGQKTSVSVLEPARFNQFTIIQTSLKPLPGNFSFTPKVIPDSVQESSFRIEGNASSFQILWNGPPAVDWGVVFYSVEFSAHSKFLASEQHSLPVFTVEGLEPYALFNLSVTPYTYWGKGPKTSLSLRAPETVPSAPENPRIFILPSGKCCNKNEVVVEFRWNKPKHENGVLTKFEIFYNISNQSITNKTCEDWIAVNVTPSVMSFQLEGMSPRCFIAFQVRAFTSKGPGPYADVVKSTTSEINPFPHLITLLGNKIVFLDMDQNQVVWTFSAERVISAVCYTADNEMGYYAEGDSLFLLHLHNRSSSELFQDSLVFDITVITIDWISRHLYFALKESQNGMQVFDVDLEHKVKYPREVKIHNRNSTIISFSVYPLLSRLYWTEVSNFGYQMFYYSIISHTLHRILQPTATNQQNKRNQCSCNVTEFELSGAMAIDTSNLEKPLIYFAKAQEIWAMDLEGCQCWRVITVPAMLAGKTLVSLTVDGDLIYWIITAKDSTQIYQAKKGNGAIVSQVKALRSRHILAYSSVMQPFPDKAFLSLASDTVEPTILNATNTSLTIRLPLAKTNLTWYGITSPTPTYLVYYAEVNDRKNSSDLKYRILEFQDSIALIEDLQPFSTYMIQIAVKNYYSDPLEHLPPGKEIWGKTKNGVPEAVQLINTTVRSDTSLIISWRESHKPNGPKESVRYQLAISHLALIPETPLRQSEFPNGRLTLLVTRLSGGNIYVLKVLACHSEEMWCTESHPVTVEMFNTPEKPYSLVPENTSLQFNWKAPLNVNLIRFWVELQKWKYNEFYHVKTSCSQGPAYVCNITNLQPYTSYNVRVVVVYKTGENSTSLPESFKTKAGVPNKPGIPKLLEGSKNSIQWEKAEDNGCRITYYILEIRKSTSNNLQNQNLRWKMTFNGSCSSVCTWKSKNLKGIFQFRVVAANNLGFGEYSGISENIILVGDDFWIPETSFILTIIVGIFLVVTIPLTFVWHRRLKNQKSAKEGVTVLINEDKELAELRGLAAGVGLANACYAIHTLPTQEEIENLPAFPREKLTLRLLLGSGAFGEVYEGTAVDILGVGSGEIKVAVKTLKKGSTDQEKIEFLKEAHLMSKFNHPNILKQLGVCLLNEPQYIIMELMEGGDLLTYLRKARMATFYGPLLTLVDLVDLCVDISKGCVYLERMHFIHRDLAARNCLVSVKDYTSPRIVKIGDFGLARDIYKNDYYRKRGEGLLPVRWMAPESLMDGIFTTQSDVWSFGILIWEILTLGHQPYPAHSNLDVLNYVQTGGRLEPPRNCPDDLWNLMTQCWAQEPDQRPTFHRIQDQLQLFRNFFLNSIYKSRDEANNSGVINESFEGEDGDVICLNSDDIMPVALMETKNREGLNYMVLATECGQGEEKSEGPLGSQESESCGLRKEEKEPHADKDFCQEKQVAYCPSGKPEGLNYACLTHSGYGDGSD
T1 sequence (P08922 whole entry): as the sequence (P08922 whole entry L2026M) above, with M2026L counted along it
Proto-oncogene tyrosine-protein kinase ROS (Homo sapiens), P08922 [G2032R], sequence (P08922 whole entry G2032R): as the sequence (P08922 whole entry L2026M) above, with M2026L, G2032R counted along it
T3 sequence (Q78DX7 whole entry, other chains not shown, the tested form may be a part, canonical isoform): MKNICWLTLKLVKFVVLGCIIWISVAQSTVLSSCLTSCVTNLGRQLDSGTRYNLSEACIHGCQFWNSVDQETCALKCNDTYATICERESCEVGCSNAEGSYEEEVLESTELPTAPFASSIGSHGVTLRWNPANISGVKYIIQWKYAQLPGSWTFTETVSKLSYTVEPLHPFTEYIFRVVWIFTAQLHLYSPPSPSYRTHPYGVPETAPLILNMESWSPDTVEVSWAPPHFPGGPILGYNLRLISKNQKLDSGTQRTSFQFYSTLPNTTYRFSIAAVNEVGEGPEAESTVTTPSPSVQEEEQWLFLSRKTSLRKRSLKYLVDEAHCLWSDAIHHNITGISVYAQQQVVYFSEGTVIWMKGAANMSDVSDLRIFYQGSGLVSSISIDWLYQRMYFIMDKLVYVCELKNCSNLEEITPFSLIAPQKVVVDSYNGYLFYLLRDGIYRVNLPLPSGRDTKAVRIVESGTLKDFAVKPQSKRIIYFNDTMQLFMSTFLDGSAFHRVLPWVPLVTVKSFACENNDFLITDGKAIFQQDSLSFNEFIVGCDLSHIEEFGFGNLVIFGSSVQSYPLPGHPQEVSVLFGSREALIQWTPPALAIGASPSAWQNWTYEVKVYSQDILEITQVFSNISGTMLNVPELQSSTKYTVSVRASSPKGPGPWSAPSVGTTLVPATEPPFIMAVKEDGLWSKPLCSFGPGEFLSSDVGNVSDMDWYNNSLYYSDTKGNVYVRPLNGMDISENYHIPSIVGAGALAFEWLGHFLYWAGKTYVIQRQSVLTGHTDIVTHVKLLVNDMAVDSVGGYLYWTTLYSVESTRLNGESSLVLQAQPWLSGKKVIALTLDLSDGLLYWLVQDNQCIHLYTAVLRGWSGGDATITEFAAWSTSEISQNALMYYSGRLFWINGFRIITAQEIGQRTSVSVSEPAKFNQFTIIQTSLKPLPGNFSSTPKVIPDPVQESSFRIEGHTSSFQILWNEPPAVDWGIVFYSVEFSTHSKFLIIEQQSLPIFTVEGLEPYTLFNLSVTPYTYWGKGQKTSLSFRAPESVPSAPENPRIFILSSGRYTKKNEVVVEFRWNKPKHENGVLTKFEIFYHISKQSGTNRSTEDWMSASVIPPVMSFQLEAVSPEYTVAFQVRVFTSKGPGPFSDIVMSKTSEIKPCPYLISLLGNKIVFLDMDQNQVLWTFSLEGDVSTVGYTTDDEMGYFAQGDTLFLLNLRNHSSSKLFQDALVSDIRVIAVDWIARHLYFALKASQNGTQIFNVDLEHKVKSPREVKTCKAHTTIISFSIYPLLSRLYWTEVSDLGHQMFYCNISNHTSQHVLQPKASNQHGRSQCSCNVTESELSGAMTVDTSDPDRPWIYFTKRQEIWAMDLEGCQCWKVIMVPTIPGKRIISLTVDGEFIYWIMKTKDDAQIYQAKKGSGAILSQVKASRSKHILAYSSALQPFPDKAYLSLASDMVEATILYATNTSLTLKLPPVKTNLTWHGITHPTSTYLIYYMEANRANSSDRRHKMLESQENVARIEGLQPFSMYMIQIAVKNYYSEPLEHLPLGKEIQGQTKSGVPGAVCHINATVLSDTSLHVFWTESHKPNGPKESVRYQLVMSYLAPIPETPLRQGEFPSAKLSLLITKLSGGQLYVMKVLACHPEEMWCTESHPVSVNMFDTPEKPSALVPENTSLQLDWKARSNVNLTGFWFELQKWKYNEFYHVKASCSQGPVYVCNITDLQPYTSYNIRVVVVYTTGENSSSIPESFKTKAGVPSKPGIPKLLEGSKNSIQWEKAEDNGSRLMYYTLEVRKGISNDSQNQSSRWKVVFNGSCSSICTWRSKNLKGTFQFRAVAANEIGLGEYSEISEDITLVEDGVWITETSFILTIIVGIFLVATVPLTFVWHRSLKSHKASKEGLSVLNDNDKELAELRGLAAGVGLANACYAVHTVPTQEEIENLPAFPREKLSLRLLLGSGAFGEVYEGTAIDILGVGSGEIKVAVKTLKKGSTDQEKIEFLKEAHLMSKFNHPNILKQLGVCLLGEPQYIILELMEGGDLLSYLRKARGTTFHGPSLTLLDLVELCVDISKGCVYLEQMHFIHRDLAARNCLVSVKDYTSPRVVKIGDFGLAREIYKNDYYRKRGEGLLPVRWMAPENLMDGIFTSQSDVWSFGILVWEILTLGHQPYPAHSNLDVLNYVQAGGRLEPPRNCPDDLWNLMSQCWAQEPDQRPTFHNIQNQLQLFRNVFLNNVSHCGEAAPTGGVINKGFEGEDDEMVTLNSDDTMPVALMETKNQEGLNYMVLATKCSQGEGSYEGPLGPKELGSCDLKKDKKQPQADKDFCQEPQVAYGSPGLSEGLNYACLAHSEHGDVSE
T2 sequence (Q78DX7 whole entry): as the sequence (Q78DX7 whole entry, other chains not shown, the tested form may be a part, canonical isoform) above
T2 sequence (P04441 whole entry, further chain): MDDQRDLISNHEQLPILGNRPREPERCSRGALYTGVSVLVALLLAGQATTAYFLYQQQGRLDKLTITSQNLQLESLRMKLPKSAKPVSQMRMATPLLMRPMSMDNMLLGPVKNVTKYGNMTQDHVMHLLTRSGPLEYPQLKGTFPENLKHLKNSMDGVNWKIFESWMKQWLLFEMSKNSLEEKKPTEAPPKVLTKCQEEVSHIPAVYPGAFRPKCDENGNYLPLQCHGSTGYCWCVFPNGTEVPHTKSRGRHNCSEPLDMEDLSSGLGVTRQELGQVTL

| SMILES | inhibition [1] | inhibition [2] | inhibition [3] | IC50 [4] | IC50 [5] | IC50 [6] | IC50 [7] | IC50 [8] | IC50 (HCC78 [9]) | IC50 (BaF3 [10]) | IC50 (BaF3 [11]) | IC50 (HCC78 [12]) | IC50 (BaF3 [13]) | IC50 [14] | Ki [15] | IC50 (SLC34A2-ROS1) | Ki [16] | Kis [17] |
| --- | --- | --- | --- | --- | --- | --- | --- | --- | --- | --- | --- | --- | --- | --- | --- | --- | --- | --- |
| C[C@@H](Oc1cc(-c2cnn(C3CCNCC3)c2)cnc1N)c1c(Cl)ccc(F)c1Cl [CRIZOTINIB] | Dose-Dependent Effect | Dose-Dependent Effect | Dose-Dependent Effect | 0.0039 µM | > 5 µM | 0.011 µM | 0.06 µM | 0.041 µM | 0.021 µM | > 2 µM | 0.259 µM | 0.047 µM | 0.018 µM | – | – | – | – | – |
| Cc1cc(Nc2ncc(Cl)c(Nc3ccccc3S(=O)(=O)C(C)C)n2)c(OC(C)C)cc1C1CCNCC1 [CERITINIB] | Dose-Dependent Effect | Dose-Dependent Effect | Dose-Dependent Effect | 0.071 µM | > 2 µM | 0.341 µM | 0.488 µM | 0.304 µM | 0.506 µM | > 2 µM | 0.06 µM | 0.226 µM | 0.044 µM | 0.07 µM | – | – | – | – |
| CCc1cc2c(cc1N1CCC(N3CCOCC3)CC1)C(C)(C)c1[nH]c3cc(C#N)ccc3c1C2=O [ALECTINIB] | Dose-Dependent Effect | Dose-Dependent Effect | inactive | > 10 µM | > 10 µM | > 5 µM | > 5 µM | > 5 µM | > 10 µM | > 2 µM | > 2 µM | > 1 µM | > 2 µM | > 10 µM | 2.4 µM | > 1 µM | 2 µM | > 3000 nM |
| COc1cc2c(Oc3ccc(NC(=O)C4(C(=O)Nc5ccc(F)cc5)CC4)cc3F)ccnc2cc1OCCCN1CCOCC1 [FORETINIB] | Dose-Dependent Effect | Dose-Dependent Effect | Dose-Dependent Effect | 0.0038 µM | 0.088 µM | 0.00547 µM | 0.0061 µM | 0.0056 µM | 0.019 µM | 0.069 µM | 0.0086 µM | 0.021 µM | 0.011 µM | – | – | – | – | – |
| COc1cc2nccc(Oc3ccc(NC(=O)C4(C(=O)Nc5ccc(F)cc5)CC4)cc3)c2cc1OC [CABOZANTINIB] | – | – | – | 0.0015 µM | 0.0064 µM | – | – | – | – | 0.0013 µM | 0.0011 µM | – | 0.0023 µM | 0.0014 µM | – | – | – | – |
